According to ChEMBL document CHEMBL5329211, “Selective isoxazolopyrimidine PAT1 (SLC26A6) inhibitors for therapy of intestinal disorders” (RSC Med Chem, 2023):
The source made the active and inactive calls. The calls are words filed in the database; no cut-off is given here.

Legend:
[1] = target: T1, Chloride anion exchanger (Homo sapiens) (UniProt P40879); assay: Inhibition of SLC26A3 (unknown origin) expressed in rat FRT cells coexpressing YFP halide-sensing protein assessed as iodide-chloride exchange at 25 uM incubated for 2 sec by fluorescence quenching analysis; type: cell-based
T1 sequence (whole entry): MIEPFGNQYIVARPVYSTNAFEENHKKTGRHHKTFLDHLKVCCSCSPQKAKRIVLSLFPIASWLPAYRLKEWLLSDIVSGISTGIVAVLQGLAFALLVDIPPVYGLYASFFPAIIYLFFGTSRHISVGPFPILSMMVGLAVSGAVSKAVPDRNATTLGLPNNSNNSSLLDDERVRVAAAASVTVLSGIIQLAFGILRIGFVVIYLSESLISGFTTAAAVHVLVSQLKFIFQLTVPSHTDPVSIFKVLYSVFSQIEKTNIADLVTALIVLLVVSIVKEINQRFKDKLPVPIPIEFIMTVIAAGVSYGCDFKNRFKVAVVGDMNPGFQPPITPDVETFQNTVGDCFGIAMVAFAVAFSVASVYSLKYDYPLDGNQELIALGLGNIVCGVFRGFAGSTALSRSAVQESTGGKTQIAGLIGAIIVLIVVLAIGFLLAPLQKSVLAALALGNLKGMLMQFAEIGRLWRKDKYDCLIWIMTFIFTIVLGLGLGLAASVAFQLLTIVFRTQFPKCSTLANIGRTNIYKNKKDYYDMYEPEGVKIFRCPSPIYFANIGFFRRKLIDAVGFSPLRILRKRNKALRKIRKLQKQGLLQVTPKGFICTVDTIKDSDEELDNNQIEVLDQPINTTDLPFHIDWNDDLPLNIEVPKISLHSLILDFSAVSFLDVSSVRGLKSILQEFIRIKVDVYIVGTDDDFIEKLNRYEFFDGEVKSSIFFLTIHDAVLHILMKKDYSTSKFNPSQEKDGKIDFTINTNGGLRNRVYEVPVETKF

[2] = target: T2, Solute carrier family 26 member 9 (Homo sapiens) (UniProt Q7LBE3); assay: Inhibition of SLC26A9 (unknown origin) expressed in rat FRT cells coexpressing YFP halide-sensing protein assessed as iodide-chloride exchange at 25 uM incubated for 2 sec by fluorescence quenching analysis; type: cell-based
T2 sequence (whole entry): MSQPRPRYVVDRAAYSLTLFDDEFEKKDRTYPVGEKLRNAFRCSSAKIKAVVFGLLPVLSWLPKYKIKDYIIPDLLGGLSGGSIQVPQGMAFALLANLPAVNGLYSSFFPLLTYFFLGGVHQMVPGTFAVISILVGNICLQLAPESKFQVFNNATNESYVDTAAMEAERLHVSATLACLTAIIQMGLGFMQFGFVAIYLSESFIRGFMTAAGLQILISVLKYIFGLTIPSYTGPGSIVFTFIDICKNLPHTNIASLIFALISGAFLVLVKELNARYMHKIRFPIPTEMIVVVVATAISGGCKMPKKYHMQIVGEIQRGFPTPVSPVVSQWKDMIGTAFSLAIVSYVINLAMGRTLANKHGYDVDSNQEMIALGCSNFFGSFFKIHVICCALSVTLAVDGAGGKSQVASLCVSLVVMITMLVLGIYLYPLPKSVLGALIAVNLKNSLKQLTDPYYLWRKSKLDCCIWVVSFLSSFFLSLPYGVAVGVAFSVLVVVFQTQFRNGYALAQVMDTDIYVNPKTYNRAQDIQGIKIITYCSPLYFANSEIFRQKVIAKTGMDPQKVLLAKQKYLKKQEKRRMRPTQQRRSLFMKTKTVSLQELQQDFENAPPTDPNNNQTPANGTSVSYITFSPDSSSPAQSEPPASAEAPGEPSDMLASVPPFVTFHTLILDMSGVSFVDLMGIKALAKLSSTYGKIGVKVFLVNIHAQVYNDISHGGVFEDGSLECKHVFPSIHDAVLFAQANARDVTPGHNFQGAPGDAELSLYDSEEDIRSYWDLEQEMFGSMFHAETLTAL

[3] = target: Cystic fibrosis transmembrane conductance regulator (Homo sapiens) (UniProt P13569); assay: Inhibition of CFTR (unknown origin)
Cystic fibrosis transmembrane conductance regulator (Homo sapiens), sequence (P13569 whole entry, looked up): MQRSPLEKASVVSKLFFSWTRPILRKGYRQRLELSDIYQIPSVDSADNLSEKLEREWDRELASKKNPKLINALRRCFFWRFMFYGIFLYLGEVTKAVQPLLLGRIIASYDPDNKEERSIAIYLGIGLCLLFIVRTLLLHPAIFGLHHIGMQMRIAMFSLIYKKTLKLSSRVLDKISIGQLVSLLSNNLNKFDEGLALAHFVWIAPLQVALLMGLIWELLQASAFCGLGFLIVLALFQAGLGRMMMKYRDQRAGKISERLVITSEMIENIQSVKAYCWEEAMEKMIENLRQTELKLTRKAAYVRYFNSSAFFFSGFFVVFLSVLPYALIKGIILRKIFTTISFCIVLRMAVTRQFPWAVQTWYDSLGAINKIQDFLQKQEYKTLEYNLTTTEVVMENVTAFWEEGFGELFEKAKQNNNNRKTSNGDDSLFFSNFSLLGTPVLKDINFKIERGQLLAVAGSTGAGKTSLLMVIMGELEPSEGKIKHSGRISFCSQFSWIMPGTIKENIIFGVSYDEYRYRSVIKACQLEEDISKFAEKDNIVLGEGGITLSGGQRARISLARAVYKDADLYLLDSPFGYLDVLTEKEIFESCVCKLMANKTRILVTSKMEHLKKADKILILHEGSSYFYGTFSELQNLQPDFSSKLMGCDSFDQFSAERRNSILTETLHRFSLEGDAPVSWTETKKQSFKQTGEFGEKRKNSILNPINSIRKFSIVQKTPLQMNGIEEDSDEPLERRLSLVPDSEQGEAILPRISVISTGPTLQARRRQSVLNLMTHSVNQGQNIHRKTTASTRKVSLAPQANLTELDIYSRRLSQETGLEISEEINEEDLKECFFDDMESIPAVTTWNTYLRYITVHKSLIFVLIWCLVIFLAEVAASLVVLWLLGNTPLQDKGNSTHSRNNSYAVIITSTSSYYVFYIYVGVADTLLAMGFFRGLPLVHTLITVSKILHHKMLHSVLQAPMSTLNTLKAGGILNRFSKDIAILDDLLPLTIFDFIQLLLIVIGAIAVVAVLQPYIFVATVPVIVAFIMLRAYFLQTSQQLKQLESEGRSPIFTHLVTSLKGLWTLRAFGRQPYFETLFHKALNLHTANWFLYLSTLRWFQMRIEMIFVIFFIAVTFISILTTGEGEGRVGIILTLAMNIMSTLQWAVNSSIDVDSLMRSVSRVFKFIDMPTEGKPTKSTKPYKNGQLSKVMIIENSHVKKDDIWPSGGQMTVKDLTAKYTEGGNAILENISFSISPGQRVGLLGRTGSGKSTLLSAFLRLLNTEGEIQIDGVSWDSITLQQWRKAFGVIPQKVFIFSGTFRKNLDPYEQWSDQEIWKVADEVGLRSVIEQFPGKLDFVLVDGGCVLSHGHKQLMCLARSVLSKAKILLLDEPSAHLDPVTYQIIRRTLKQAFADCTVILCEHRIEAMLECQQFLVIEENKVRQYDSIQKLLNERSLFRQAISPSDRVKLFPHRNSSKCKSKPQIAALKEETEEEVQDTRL

[4] = Cytotoxicity against rat FRT cells assessed as reduction in cell viability at 10 uM incubated for 24 hrs by alamar blue staining based analysis; type: toxicity
In short: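 FRT cells seeded 20,000/well and grown 24 h, then exposed to compound at 10 μM for 24 h. Vehicle control 0.1% DMSO, positive control 20% DMSO. Viability read by Alamar Blue.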

[5] = In vivo inhibition of PAT1 in intestinal closed-loop CD-1 mouse model assessed as reduction in loop weight/length ratio in ileum measured for 30 mins; type: functional; conditions: 0.5 h
In short: (§1)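 Mice (wild-type CD1 or homozygous F508del CF, 10-16 wk, both sexes) fasted 24 h with free access to 5% dextrose water. Under isoflurane at 36-38 °C, 2-3 ileal loops (2-3 cm) were tied off and injected with 100 µL PBS pH 7.4 containing 30 µM inhibitor, 10 µM tenapanor or 0.1% DMSO vehicle. Loops removed at 0 or 30 min in separate mice; length and weight measured for fluid absorption. One-way ANOVA with Newman-Keuls.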

Mus musculus = assay: In vivo inhibition of PAT1 in intestinal closed-loop CD-1 mouse model harboring CFTR delF508/delF508 mutant assessed as reduction in loop weight/length ratio in ileum measured for 30 mins; type: functional, organism-based; in short: as §1
[6] = In vivo inhibition of PAT1 in intestinal closed-loop CD-1 mouse model harboring CFTR delF508/delF508 mutant assessed as reduction in loop fluid volume in ileum measured for 30 mins; type: functional; conditions: 0.5 h; in short: as §1

inhibition [1]: inactive | inhibition [2]: inactive | inhibition [3]: inactive
Structure (SMILES): CCOC(=O)c1nc(N(C)Cc2ccccc2)c2c(C)noc2n1
Activity [4]: Non-Toxic | inhibition (INH) [5]: >90% | inhibition (Mus musculus): Active | inhibition (INH) [6]: >90%
